For assay [1], the species on record is Bos taurus. In words: Displacement of [3H]colchicine from bovine brain tubulin at 5 uM by scintillation counting. In outline: (§1)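 Electrophoretically homogeneous bovine brain tubulin (1.0 µM, 0.1 mg/mL) in a tubulin-stabilizing buffer with 5.0 µM [3H]colchicine and compound at 1.0, 5.0 or 50 µM, final DMSO 5% (v/v). Incubation was 10 min at 37 °C. Reactions were stopped with ice water and filtered through stacked DEAE-cellulose filters. Read-out is % inhibition of colchicine binding.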
For orientation: In a radioligand displacement assay an active substance lowers the binding of a labelled ligand.

The species named for assay [2] is Bos taurus. In words: Displacement of [3H]colchicine from bovine brain tubulin at 1 uM by scintillation counting.
Assay [3] can be described thus: Inhibition of bovine brain tubulin by spectrophotometry. Further details: species or system Bos taurus. In outline:
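Assembly of electrophoretically homogeneous bovine brain tubulin at 10 µM (1.0 mg/mL) in 0.8 M monosodium glutamate pH 6.6 with 4% DMSO. Tubulin was preincubated with compound at varying concentrations for 15 min at 30 °C without GTP, chilled, then 0.4 mM GTP was added. After a jump from 0 to 30 °C, turbidity at 350 nm was followed for 20 min.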

For assay [4], the system named is MCF7. In words: Antiproliferative activity against human MCF7 cells after 48 hrs by sulforhodamine B assay. Type of assay: functional, cell-based. Particulars: MCF7, 48 h. In outline:
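MCF-7 cells from the NCI screening program, grown as monolayers in RPMI 1640 with 5% FBS at 37 °C in humidified 5% CO2. Cells were seeded 24 h before compound addition (DMSO, final 1% v/v) at varying concentrations.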
On the technique in general: In SRB staining, fixed cells bind dye roughly in proportion to their protein.

Assay [5] has as its system HCT-8. In words: Cytotoxicity against human HCT8 cells after 72 hrs by MTT assay. Type of assay: functional, cell-based. Particulars: HCT-8, 72 h. In outline: (§2)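 Four human tumour lines (MDA/MB-435, HCT-8, SF-295, HL-60) were exposed to compound at 0.0009–5 µg/mL for 72 h. Growth was quantified by living-cell reduction of MTT to blue formazan.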
On the technique in general: Tetrazolium dyes change colour on reduction, which living cells bring about.

Assay [6] relates to HL-60. In words: Cytotoxicity against human HL60 cells after 72 hrs by MTT assay. Type of assay: functional, cell-based. Particulars: HL-60, 72 h. In outline: as §2
In assay [7] the test system is SF-295. In words: Cytotoxicity against human SF295 cells after 72 hrs by MTT assay. The note with it: SF-295, 72 h. The assay is classed as functional, cell-based. In outline:
as §2

Assay [8] has as its system MDA-MB-435. In words: Cytotoxicity against human MDA-MB-435 cells after 72 hrs by MTT assay. Type of assay: functional, cell-based. The note with it: MDA-MB-435, 72 h. In outline:
as §2

The species named for assay [9] is Bos taurus. In words: Displacement of [3H]colchicine from bovine brain tubulin at 50 uM by scintillation counting. In outline: as §1

SMILES strings stand for the structures.

Consider 11 compounds from ChEMBL document CHEMBL1158380 (Eur J Med Chem, 2009).

As to `COc1ccc(C(=O)c2cc(OC)c(OC)c(OC)c2)cc1O` [PHENSTATIN], the figures for the Activity in assay [1] and in assay [2] were 78% and 70%, respectively. Also, the IC50 – broadly, the concentration that inhibits the measured activity by half – was 730 nM in assay [3] and 34 nM in assay [4].

Take `COc1ccc(S(=O)(=O)c2cc(OC)c(OC)c(OC)c2)cc1`: the results for the Activity in assay [1] and in assay [9] were 18% and 53%, respectively. Further, the concentration for half-maximal inhibition (IC50) was greater than 40000 nM in assay [3]; 12200 nM in assay [5]; 2600 nM in assay [4]; 4750 nM in [6]; 8100 nM in assay [7]; 2320 nM in [8].

With `COc1ccc(/C=C/c2cc(OC)c(OC)c(OC)c2)cc1`, the Activity was determined as 97% in assay [1] and 74% in assay [2]. In addition, the IC50 was found to be 1100 nM in [3] and 4.8 nM in [4].

As for `COc1ccc([S+]([O-])c2cc(OC)c(OC)c(OC)c2)cc1` (centres undefined), the Activity in [1] is 16%; in assay [9], 41%. Also, the IC50 in assay [3] was 31000 nM; in assay [5], 470 nM; in assay [4], 2200 nM; in [6], 340 nM; in [7], 1460 nM; in [8], 280 nM.

For `COc1ccc(Sc2cc(OC)c(OC)c(OC)c2)cc1`, the values for the Activity in assay [1] and in [2] were 89% and 56%, respectively. Also, the IC50 was determined as 1200 nM in assay [3]; 40 nM in [5]; 16 nM in assay [4]; 3 nM in assay [6]; 30 nM in assay [7]; 3 nM in assay [8].

Turning to `COc1ccc(C(=O)c2cc(OC)c(OC)c(OC)c2)cc1`, the figures for the Activity in [1] and in [9] were 50% and 95%, respectively. Also, the figures for the IC50 in assay [3] and in assay [4] were 2200 nM and 160 nM, respectively.

On to `COc1ccc(CCc2cc(OC)c(OC)c(OC)c2)cc1`, for which the Activity worked out at 50% in [1] and 89% in assay [9]. Moreover, the IC50 in [3] amounted to 2600 nM; in assay [4], 78 nM.

Consider `COc1ccc(Cc2cc(OC)c(OC)c(OC)c2)cc1`, for which the Activity in assay [1] was 36%; in [9], 83%. In addition, the IC50 in assay [3] was 4000 nM; in assay [4] it was 130 nM.

Regarding `COc1ccc(Cc2cc(OC)c(OC)c(OC)c2)cc1O`, the Activity in assay [1] amounted to 44%; in assay [9], 91%. Moreover, the IC50 was found to be 2900 nM in [3] and 59 nM in assay [4].

In the case of `COc1ccc(CCc2cc(OC)c(OC)c(OC)c2)cc1O`, the Activity in assay [1] came to 67%; in assay [2] it was 49%. Further, the IC50 amounted to 1600 nM in assay [3] and 13 nM in assay [4].

In the case of `COc1ccc(/C=C/c2cc(OC)c(OC)c(OC)c2)cc1O` [E-COMBRETASTATIN A-4], in assay [2], the Activity amounted to 85%. The same compound displayed a concentration for half-maximal inhibition (IC50) in [4] of 1.4 nM.
